Experimental data: ChEMBL document CHEMBL1135382, “First dual NK(1) antagonists-serotonin reuptake inhibitors: synthesis and SAR of a new class of potential antidepressants” (Bioorg Med Chem Lett, 2002)

Legend:
[1] = Lipophilicity; type: physicochemical
[2] = molecular target: T1, Substance-P receptor (Homo sapiens, UniProt P25103); assay: Binding affinity at human Tachykinin receptor 1 expressed in CHO cells by [3H]-substance P displacement.; type: cell-based
Summary of the method: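 Membranes (10–20 μg protein) from CHO cells expressing human NK1 receptor were incubated 60 min at 25 °C in 50 mM Tris–HCl pH 7.4 with 2 mM MgCl2, 100 μg/mL bacitracin and 0.25 nM [3H]substance P.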

[3] = molecular target: Sodium-dependent serotonin transporter (Rattus norvegicus, UniProt P31652); assay: Binding affinity at serotonin transporter from rat cerebral cortex by [3H]-paroxetine displacement.; type: tissue-based
Summary of the method: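 Rat cerebral cortex membranes (100–200 μg protein) were incubated 120 min at 25 °C in 50 mM Tris–HCl pH 7.4 with 2 mM MgCl2 and 0.05 nM radioligand. Nonspecific binding was defined with 5 μM imipramine.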

[4] = molecular target: T1, Substance-P receptor; assay: Binding affinity towards human Tachykinin receptor 1 expressed in CHO cells using [3H]-substance P; Less than 50% inhibition at 10e-5 M; type: cell-based

Chain of Sodium-dependent serotonin transporter (P31652 whole entry): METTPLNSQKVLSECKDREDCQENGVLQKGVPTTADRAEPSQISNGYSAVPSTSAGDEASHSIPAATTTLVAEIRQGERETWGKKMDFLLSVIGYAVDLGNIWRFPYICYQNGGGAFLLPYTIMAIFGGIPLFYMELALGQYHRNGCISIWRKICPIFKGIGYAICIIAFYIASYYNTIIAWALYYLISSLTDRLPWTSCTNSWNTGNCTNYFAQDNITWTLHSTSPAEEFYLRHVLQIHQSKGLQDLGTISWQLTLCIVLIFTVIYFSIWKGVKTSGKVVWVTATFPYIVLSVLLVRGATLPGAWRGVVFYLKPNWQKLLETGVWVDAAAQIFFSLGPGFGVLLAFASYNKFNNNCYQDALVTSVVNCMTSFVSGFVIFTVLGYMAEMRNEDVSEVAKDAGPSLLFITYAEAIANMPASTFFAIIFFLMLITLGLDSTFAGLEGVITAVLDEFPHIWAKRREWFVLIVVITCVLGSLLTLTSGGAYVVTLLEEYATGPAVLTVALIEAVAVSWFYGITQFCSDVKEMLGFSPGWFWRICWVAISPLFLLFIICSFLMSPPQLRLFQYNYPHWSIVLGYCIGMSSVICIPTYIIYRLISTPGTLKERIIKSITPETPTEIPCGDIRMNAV
T1 sequence (P25103 whole entry): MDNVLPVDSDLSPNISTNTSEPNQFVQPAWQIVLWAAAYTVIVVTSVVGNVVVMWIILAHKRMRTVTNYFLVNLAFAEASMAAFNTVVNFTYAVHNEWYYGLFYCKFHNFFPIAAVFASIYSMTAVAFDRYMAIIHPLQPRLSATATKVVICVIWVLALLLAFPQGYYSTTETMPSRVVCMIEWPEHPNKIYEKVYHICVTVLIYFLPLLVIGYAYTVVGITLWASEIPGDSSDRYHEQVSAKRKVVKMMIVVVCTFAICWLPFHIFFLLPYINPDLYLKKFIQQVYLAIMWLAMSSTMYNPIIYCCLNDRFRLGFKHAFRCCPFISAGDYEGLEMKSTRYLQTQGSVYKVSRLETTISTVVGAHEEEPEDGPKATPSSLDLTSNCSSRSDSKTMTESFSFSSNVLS

O=C(COc1cc(C(F)(F)F)cc(C(F)(F)F)c1)N(Cc1ccccc1Cl)C1CCNCC1
Log K' IAM [1]: 3.2 | IC50 [2]: 0.126 µM | IC50 [3]: 0.158 µM

O=C(COc1cc(C(F)(F)F)cc(C(F)(F)F)c1)N(Cc1cccc(Cl)c1)C1CCNCC1
Log K' IAM [1]: 3.4 | IC50 [2]: 0.0251 µM | IC50 [3]: 0.158 µM

Fc1ccc(CN(CCCc2cc(C(F)(F)F)cc(C(F)(F)F)c2)C2CCNCC2)cc1
Log K' IAM [1]: 3.8 | IC50 [2]: 0.126 µM | IC50 [3]: 0.0251 µM

O=C(COc1cc(C(F)(F)F)cc(C(F)(F)F)c1)N(c1ccc(F)cc1)C1CCNCC1
Log K' IAM [1]: 2.5 | IC50 [2]: 0.316 µM | IC50 [3]: 0.631 µM

O=C(COc1cc(C(F)(F)F)cc(C(F)(F)F)c1)N(c1cc(Cl)cc(Cl)c1)C1CCNCC1
Log K' IAM [1]: 3.4 | inhibition [4]: < 5% | IC50 [3]: 0.158 µM

Cc1cccc(CN(C(=O)CCc2cc(C(F)(F)F)cc(C(F)(F)F)c2)C2CCNCC2)c1
Log K' IAM [1]: 3.2 | IC50 [2]: 0.0251 µM | IC50 [3]: 0.2 µM

Cc1cc(C)cc(OCC(=O)N(Cc2cccc(Cl)c2)C2CCNCC2)c1
Log K' IAM [1]: 2.6 | IC50 [2]: 0.1 µM | IC50 [3]: 0.0251 µM

O=C(CCc1cc(C(F)(F)F)cc(C(F)(F)F)c1)N(Cc1ccc(F)cc1)C1CCNCC1
Log K' IAM [1]: 2.9 | IC50 [2]: 0.0316 µM | IC50 [3]: 0.316 µM

O=C(COc1cc(C(F)(F)F)cc(C(F)(F)F)c1)N(c1cccc(Cl)c1)C1CCNCC1
Log K' IAM [1]: 3 | IC50 [2]: 0.2 µM | IC50 [3]: 0.158 µM

O=C(COc1cc(Cl)cc(Cl)c1)N(Cc1cccc(Cl)c1)C1CCNCC1
Log K' IAM [1]: 3.1 | IC50 [2]: 0.126 µM | IC50 [3]: 0.0501 µM

Fc1ccc(N(CCCc2cc(C(F)(F)F)cc(C(F)(F)F)c2)C2CCNCC2)cc1
Log K' IAM [1]: 3.9 | IC50 [2]: 0.0501 µM | IC50 [3]: 0.0398 µM

O=C(COc1cc(F)cc(C(F)(F)F)c1)N(c1ccc(Cl)c(Cl)c1)C1CCNCC1
Log K' IAM [1]: 3 | inhibition [4]: < 5% | IC50 [3]: 0.0398 µM

O=C(COc1cc(F)cc(C(F)(F)F)c1)N(Cc1cccc(Cl)c1)C1CCNCC1
Log K' IAM [1]: 2.9 | inhibition [4]: < 5% | IC50 [3]: 0.1 µM

O=C(CCc1cc(C(F)(F)F)cc(C(F)(F)F)c1)N(c1ccc(F)cc1)C1CCNCC1
Log K' IAM [1]: 2.9 | IC50 [2]: 0.2 µM | IC50 [3]: 0.251 µM

O=C(COc1cc(F)cc(F)c1)N(Cc1cccc(Cl)c1)C1CCNCC1
Log K' IAM [1]: 2.4 | inhibition [4]: < 5% | IC50 [3]: 0.02 µM

Cc1cccc(CN(C(=O)COc2cc(C(F)(F)F)cc(C(F)(F)F)c2)C2CCNCC2)c1
Log K' IAM [1]: 3.3 | IC50 [2]: 0.0794 µM | IC50 [3]: 0.251 µM

O=C(COc1cc(C(F)(F)F)cc(C(F)(F)F)c1)N(c1ccc(Cl)c(Cl)c1)C1CCNCC1
Log K' IAM [1]: 3.4 | IC50 [2]: 0.0316 µM | IC50 [3]: 0.158 µM

O=C(CCc1cc(C(F)(F)F)cc(C(F)(F)F)c1)N(Cc1ccccc1Cl)C1CCNCC1
Log K' IAM [1]: 3.2 | IC50 [2]: 0.1 µM | IC50 [3]: 0.2 µM
